Screens deposited in PubChem by several laboratories.
Compounds with a hit are over-represented: about 4% of the library has one in this group of screens.
bCat nuc transl = modulators of beta-catenin nuclear translocation, primary screen, imaging, HeLa cells, immunofluorescence, high-content. nuclear translocation activity, % at 5 µM. hit rate 0.3% among 190,000;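 active = nuclear translocation activity above 50% at 5 µM, with a well cell count of 50 or more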;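 note: per-cell ratio of nuclear to cytoplasmic median beta-catenin stain intensity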
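Technique: fluorescence imaging of beta-catenin antibody stain plus DAPI / Material: human HeLa cell line / Incubation: compound treatment 24 h, 37°C, 5% CO2 / Read-out basis: % activation of per-cell nuclear versus cytoplasmic median beta-catenin signal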
WT yeast gro inh = growth inhibition of WT strain, primary screen, mitochondrial fusion inhibitor project, WT and mutant strains, chemical genetic; mitochondrial fusion phenotypic screen; inhibition, % at 10 µM; hit rate 2.1% among 190,000; AID 1362, 2008; in the data active = inhibition above about 58%; tested in S. cerevisiae
Pf gametocyte = late stage P. falciparum gametocyte viability inhibitors, primary screen, ATP luminescence, HTS; AID 743093, 2013; hit rate 0.065% among 150,000; inhibition, % at 10.9 µM; P. falciparum stage V gametocytes, 24 h;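 active = inhibition above the mean plus 3 SD of compounds within the control limits, set per campaign, cut at about 38% in these data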
KCC2 mod = KCC2 cotransporter modulators, thallium flux, primary screen, cell-based, HEK293 KCC2, FluoZin-2 fluorescence, MLSMR; B-score of Tl+ flux slope (higher = more flux/activation; lower = inhibition) at 10 µM; hit rate 2.2% among 190,000; KCC2 cells, thallium flux FluoZin-2 fluorescence; Solute carrier family 12 member 5 (Homo sapiens), Q9H2X9;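 active = thallium flux slope and its plate-corrected score both differing from the plate sample mean at a set confidence after two filtering rounds, in either direction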;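 note: slope of fluorescence scaled to starting intensity during 10 to 20 s after thallium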
Target sequence (Q9H2X9 whole entry, looked up): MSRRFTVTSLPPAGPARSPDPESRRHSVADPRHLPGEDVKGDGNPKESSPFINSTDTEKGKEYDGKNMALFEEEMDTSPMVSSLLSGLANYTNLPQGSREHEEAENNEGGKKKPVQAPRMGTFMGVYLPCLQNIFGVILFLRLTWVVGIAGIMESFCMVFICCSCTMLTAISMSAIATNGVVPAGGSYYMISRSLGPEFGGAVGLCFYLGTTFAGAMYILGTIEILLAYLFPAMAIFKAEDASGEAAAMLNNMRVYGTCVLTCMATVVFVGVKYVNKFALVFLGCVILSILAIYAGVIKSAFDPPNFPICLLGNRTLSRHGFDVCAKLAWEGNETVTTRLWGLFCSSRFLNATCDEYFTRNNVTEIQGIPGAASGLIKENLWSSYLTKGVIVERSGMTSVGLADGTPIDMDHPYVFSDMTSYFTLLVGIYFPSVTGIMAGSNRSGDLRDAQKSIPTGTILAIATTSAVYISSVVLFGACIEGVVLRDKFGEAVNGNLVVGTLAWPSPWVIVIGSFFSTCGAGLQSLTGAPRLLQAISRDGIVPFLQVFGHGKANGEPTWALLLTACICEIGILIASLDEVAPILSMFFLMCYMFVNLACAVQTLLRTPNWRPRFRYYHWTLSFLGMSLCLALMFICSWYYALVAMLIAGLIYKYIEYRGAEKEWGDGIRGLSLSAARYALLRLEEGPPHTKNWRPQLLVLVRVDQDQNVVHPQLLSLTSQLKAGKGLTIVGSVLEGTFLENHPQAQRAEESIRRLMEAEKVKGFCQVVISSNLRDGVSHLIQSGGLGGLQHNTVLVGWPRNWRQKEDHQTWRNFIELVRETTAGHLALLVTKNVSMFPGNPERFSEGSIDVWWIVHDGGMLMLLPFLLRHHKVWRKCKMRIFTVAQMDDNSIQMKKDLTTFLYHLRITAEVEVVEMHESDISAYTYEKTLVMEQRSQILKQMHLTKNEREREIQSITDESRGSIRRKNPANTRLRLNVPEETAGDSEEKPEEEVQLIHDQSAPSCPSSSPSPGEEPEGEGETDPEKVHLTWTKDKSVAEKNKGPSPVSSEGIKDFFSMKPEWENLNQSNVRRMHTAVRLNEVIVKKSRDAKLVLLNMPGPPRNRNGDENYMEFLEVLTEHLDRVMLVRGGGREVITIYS
MT stabilizer = microtubule stabilizers in HeLa cells, primary screen, imaging, high-content imaging. HeLa tubulin immunostaining HCS, 24 h; share of cells brighter than vehicle mean+2SD. % tubulin-high responders, % at 10 µM. hit rate 0.83% among 200,000;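 active = plate Z-score above 3 for both tubulin-high and condensed-nucleus cell shares, with cell loss under 80%, at 10 µM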;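 note: anti alpha tubulin signal scored within the nucleus-defined area of each cell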
A number is an active result; – = inactive; · = no result given.

SMILES	bCat nuc transl	WT yeast gro inh	Pf gametocyte	KCC2 mod	MT stabilizer
CCOc1cc(/C=C(/C#N)C(=O)Nc2ccc(O)cc2)cc(Br)c1O	62.1	–	·	·	–
CCn1c(-c2cc(-c3ccc(C)c(C)c3)nc3ccccc23)n[nH]c1=S	–	58	·	–	–
CC(=O)c1nn(-c2ccccc2)cc1C(=O)c1ccc(C)cc1	·	·	–	·	·
O=C1C=CC(=O)N1c1cccc(-c2ccccc2)c1	–	·	–	–	·
O=C(/C=C/c1cccc(Cl)c1)N1CCC(Cc2ccccc2)CC1	·	65	–	–	–
CCS(=O)(=O)Nc1ccc2[nH]c(=O)[nH]c2c1	–	–	·	–	–
COC(=O)c1cn(C(=O)c2cc(Br)ccc2Cl)c2ccccc12	·	·	–	·	·
COc1cc(/C=C2\SC(=O)N(c3ccccc3Cl)C2=O)cc([N+](=O)[O-])c1O	–	83.4	–	–	–
CCCCNC(=O)CNC(=S)N(Cc1ccccc1)Cc1cccs1	–	–	–	–	–
CN(C)/C=N/c1ncn(-c2ncc(C(F)(F)F)cc2Cl)n1	–	–	–	–	–
CC(=O)Nc1nc2ccccc2n1CCOc1ccccc1	·	–	–	–	–
CC(C)(C)NC(=O)C(=O)NNC(=O)COc1ccc(Br)cc1	–	–	–	20	–
COc1ccccc1N(C)S(=O)(=O)c1ccc(C(=O)OCC(N)=O)cc1	–	–	–	–	–
CC(O)c1nc2ccccc2n1CCCOc1ccccc1 (stereo not given)	–	·	–	–	·
CCc1nnc(NC(=O)CCN(c2cc(C)cc(C)c2)S(=O)(=O)c2ccc(Cl)cc2)s1	–	–	·	–	19
O=C(Nc1ccccc1Cl)N1CCN(c2ccc3nnc(-c4ccccc4)n3n2)CC1	·	–	·	·	–
Cc1nn(-c2cc(N3CCCCC3)ccc2N)c(=O)c2ccccc12	–	–	–	–	–
O=C(/C=C/c1ccc(Cl)cc1Cl)N(Cc1ccc(Cl)cc1)C1CCS(=O)(=O)C1 (stereo not given)	–	59	–	–	–
Cc1nc(NC(C)c2ccccc2)c2oc3ccccc3c2n1 (stereo not given)	–	66	·	–	–
CN(C)S(=O)(=O)c1ccc(NC(=O)CNc2cc(S(=O)(=O)N3CCCC3)ccc2OCC(F)(F)F)cc1	–	–	–	–	–
COCc1nnc(NC(=O)CSc2ccc(C)cc2)s1	–	–	–	–	–
CCc1cc(-c2n[nH]c(C)c2-c2nc3ccccc3n2C)c(O)cc1O	–	–	–	–	14
OCCNC1=NCCN1	–	–	–	·	–
Cc1ccc(NC(=O)c2cccs2)cc1	·	–	–	–	–
CCn1nc(C(=O)N2CCc3ccccc3C2)c2ccccc2c1=O	–	–	·	–	16
SMILES	bCat nuc transl	WT yeast gro inh	Pf gametocyte	KCC2 mod	MT stabilizer
O=C(CCn1nc(-c2ccccc2)c2ccccc2c1=O)NCC1CCCO1 (stereo not given)	–	63	–	·	–
S=c1[nH]ncn1/N=C/c1cccc(Oc2ccccc2)c1	–	73	·	·	–
COc1ccc(NC(=O)c2oc3ccccc3c2NC(=O)COc2ccccc2OC)c(OC)c1	–	64.2	·	·	–
c1ccc(CCc2nn3c(-c4ccncc4)nnc3s2)cc1	–	–	·	–	–
Cc1cc2c(cc1C)CSC(c1c(O)ccc3ccccc13)SC2	–	96.7	·	–	–
Cc1nn(C)c(C)c1NS(=O)(=O)c1ccc(N2CCCC2=O)cc1	–	–	·	–	–
O=C(Nc1ccncc1)C1CCCN(S(=O)(=O)c2cccc3cccnc23)C1 (stereo not given)	88	–	·	–	22
O=C(Nn1c(-c2ccccc2)nc2ccccc2c1=O)C1CCC1	–	70	·	–	–
COCCCN=C1NN=C(c2cc(C)n(-c3ccccc3F)c2C)CS1	92.3	–	–	–	19.1
S=C(NCc1ccccc1)N1CCN(c2cccc(Cl)c2)CC1	–	70	–	–	–
N#Cc1cn(-c2ccccc2)nc1C(=O)c1ccccc1	62	–	·	–	–
CCCCN(C)CCCNC(=O)CS(=O)Cc1nc(-c2ccc(OC)c(OC)c2)oc1C (stereo not given)	–	–	–	–	–
CC1CN(c2oc(Cc3cccc4ccccc34)nc2C#N)CC(C)O1 (stereo not given)	–	60.5	·	·	–
O=C(COC(=O)c1ccco1)NCc1ccc(F)cc1	–	–	–	–	–
O=C(N/N=C/c1cc2ccccc2[nH]1)c1ccccc1Cl	–	·	–	–	·
CCOc1ncccc1C(=O)OCC(=O)c1ccccc1	–	–	–	–	–
Cc1cccc(-n2c(C)nc3cc(C(=O)NCc4ccc5c(c4)OCO5)ccc32)c1	–	–	–	–	–
CCn1c(SCC(=O)Nc2cccc(C)c2)nc2c(c1=O)SC(C)C2 (stereo not given)	–	–	·	–	–
CCn1c(=N)n(CC(=O)c2cccc([N+](=O)[O-])c2)c2ccccc21	–	–	–	–	–
O=C(NNc1ccc(Cl)cc1)c1c(F)cccc1Cl	–	·	–	–	·
Clc1ccccc1-c1nnc2sc(CCc3ccccc3)nn12	–	–	·	-3.4	–
CC(C)(C)OC(=O)CNC(=O)c1[nH]cnc1C(=O)NCCCCCNC(=O)OC(C)(C)C	·	·	–	·	·
COCCN1C(=O)c2cc(C(=O)Nc3ccc(OC)c(OC)c3)ccc2C1Nc1ccc(OC)c(OC)c1 (stereo not given)	–	–	–	–	–
O=C(CCc1ccccc1)Nc1ncc2c(n1)CCCC2=O	–	60.1	·	–	–
CCc1ccc(/C=N/NC(=O)c2cc(C3CC3)nc3ccc(Br)cc23)s1	–	–	·	–	20
SMILES	bCat nuc transl	WT yeast gro inh	Pf gametocyte	KCC2 mod	MT stabilizer
O=C(CSc1nc2cc(Cl)ccc2o1)NCCc1ccccc1	–	68.1	–	–	–
O=C(Nc1ccccc1C(F)(F)F)c1ncn[nH]1	–	·	–	–	·
O=C(COC(=O)C12CC3CC(CC(O)(C3)C1)C2)Nc1ccccc1OC(F)F	–	58.4	–	–	–
N#Cc1nc(Cc2cccc3ccccc23)oc1NCCN1CCCCC1	–	–	–	-4.34	–
CCc1ccccc1NC(=S)NCCSc1ccc(Cl)cc1	·	81.2	–	–	–
COC(=O)c1cc(C(=O)N2CCN(c3cccc(C)c3C)CC2)cc([N+](=O)[O-])c1	90.8	–	–	–	15.4
CCc1ccc(/C=C2\SC(=S)N(CCC(=O)NC3=NCCS3)C2=O)cc1	–	–	–	–	–
COc1ccc(OC)c(S(=O)(=O)Nc2cccc3c(O)cccc23)c1	·	·	–	·	·
